Screening results from PubChem BioAssay.
Most compounds without a hit are left out; they make up all but 4.9% or so of the library.
STAT3 act – STAT3 signaling activation | 190,000 compounds, 0.91% hits | U3A cells, IL-6 STAT3-luciferase reporter, luminescence; 100% = signal with IL-6 EC80 alone | activation (% of control), % at 5.6 µM | AID 871;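 active = activation above the screen-wide mean of compound activation plus 3 SD, cut at about 130% in these data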
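System – human U3A cells carrying STAT3-luciferase construct · Probe or stimulus – Interleukin-6, 33 ng/mL · Schedule – compound 1 h, then IL-6 6 h at 37 °C · Signal – luminescence from STAT3-driven luciferase reporter · Evaluation – percent of IL-6-only median luminescence · Benchmarks – IL-6-only high control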
NF-kB expr up – compounds increasing NF-kB expression in human neuronal cells. NF-kB reporter expression; active compounds read high. fold change at 12.5 µM. 190,000 compounds, 1.6% hits; in the data active = fold change above about 3.3
STAT1 activator – activators of IFN-gamma induced STAT1 signaling. NIH 3T3 STAT1-luciferase reporter, luminescence; 100% = IFN-gamma alone, no compound. activation (% of control), % at 5.5 µM. 200,000 compounds, 2.6% hits;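 active = activation above the screen-wide mean activation plus 3 SD, cut at about 130% in these data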
STAT1 inh – reduces IFN-gamma driven STAT1 reporter signal; NIH 3T3 STAT1-luciferase reporter, luminescence; inhibition, % at 5.5 µM; 200,000 compounds, 0.35% hits;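 active = inhibition above a set limit, the mean inhibition across all tested compounds plus 3 SD, cut at about 34% in these data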
APP 5'UTR act – APP 5'UTR luciferase reporter activation; SH-SY5Y APP 5'UTR luciferase reporter, luminescence; zero percent = DMSO vehicle wells; activation, % at 2 µM; 190,000 compounds, 1% hits; AID 1276;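 active = activation above a set limit, based on mean plus 3 SD of controls, cut at about 140% in these data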
STAT3 inh-1 – inhibitors of IL-6 induced STAT3 signaling; U3A cells, IL-6 STAT3-luciferase reporter, luminescence; host cell line lacks STAT1; 190,000 compounds, 0.89% hits; inhibition, % at 5.5 µM;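 active = inhibition above the mean inhibition across all screened compounds plus 3 SD, cut at about 44% in these data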
STAT3 inh-2 – STAT3 inhibition, confirmation assay; shares compounds with STAT3 inh-1; U3A cells, IL-6 STAT3 luciferase reporter, luminescence; cell line lacks STAT1; inhibition, % at 5.7 µM; 1,200 compounds, 45% hits; AID 1265;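 active = inhibition above the hit cutoff computed for the primary STAT3 screen, cut at about 44% in these data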
NFkB inh 2 – inhibits NF-kappaB, counter-screen to STAT3 inhibitors | inhibition, % at 5.7 µM | AID 1308 | shares compounds with STAT3 inh-1 | HEK293T NF-kB luciferase reporter, TNF-alpha induced | 1,200 compounds, 36% hits;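 active = inhibition above the mean of solvent-only control wells plus 3 SD, cutoff set per campaign, cut at about 13% in these data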
STAT1 inh 2 – STAT1 inhibition in STAT3 inhibitor counter-screen; shares compounds with STAT3 inh-1; NIH 3T3 STAT1-luciferase reporter, IFN-gamma induced, luminescence; inhibition, % at 5.7 µM; 1,200 compounds, 27% hits; AID 1317;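 active = inhibition above the mean plus 3 SD of solvent-only control wells, limit set per screening run, cut at about 16% in these data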
Numbers stand for hits; i = inactive; nt = no result shown; ! = not confirmed by another sample.

SMILES	STAT3 act	NF-kB expr up	STAT1 activator	STAT1 inh	APP 5'UTR act	STAT3 inh-1	STAT3 inh-2	NFkB inh 2	STAT1 inh 2
CC1=NN(c2ccccc2)C(=O)/C1=C\c1cc(C)n(-c2ccccc2)c1C	i	i	i	i	i	i	nt	nt	nt
O=S(=O)(Nc1ccc(-c2nc3cccnc3s2)cc1)c1cccs1	i	i	i	i	i	i	nt	nt	nt
CN1/C(=C\C(=O)C[n+]2cccc(C(N)=O)c2)C(C)(C)c2ccccc21	i	i	i	i	i	i	nt	nt	nt
O=C(Cn1cc([N+](=O)[O-])nc1[N+](=O)[O-])N1CCN(c2ccccc2)CC1	i	i	i	i	i	i	nt	nt	nt
Cn1c2c(c(=O)c3ccccc31)CCC(C)(C)O2	i	i	i	i	i	i	nt	nt	nt
CC1C/C(=C/c2ccncc2)C(=O)/C(=C/c2ccncc2)C1 (configuration not stated)	i	i	i	i	i	53.3	43.7	i	19.1
CS(=O)(=O)c1ccccc1-c1nc(-c2ccc([N+](=O)[O-])cc2)no1	i	i	i	i	i	i	nt	nt	nt
Cc1cnc(NC(=O)c2nn(C)cc2[N+](=O)[O-])s1	i	i	i	i	i	58	i	i	i
O=C(O)Cc1ccc(S(=O)(=O)Nc2ccccc2C(=O)O)cc1	i	i	i	i	i	i	nt	nt	nt
Cc1cccc(N2CCN(C(=O)CSCc3c(C)noc3C)CC2)c1C	i	i	i	i	i	70	59	i	i
Cc1noc(C)c1CSCC(=O)N1CCN(c2ccc(F)cc2)CC1	i	i	i	i	i	46	i	i	i
COc1ccccc1C(=O)NCc1ccc(-c2nc3ccccc3s2)cc1	i	i	i	i	i	51	i	i	i
Cc1cc(C)nc(Nc2n[nH]c(-c3ccc(C(C)(C)C)cc3)n2)n1	i	i	i	i	i	47	i	i	i
CCOC(=O)N1CCC(NC(=O)C2CCCN(Cc3nc(-c4cccc(Cl)c4)oc3C)C2)CC1 (configuration not stated)	i	i	i	i	i	53.6	i	13.4	24.0
C/C(=N\Nc1nc(-c2cc(C)ccc2C)cs1)c1cc2ccccc2oc1=O	i	i	i	i	i	i	nt	nt	nt
CCN1CCN(/C=N/c2nc3c(s2)CCCC3)CC1	i	i	i	i	i	52	i	i	i
Clc1ccc(OCc2nc(-c3ccccn3)no2)c(Br)c1	i	i	i	i	138	57	i	i	i
CC(C)Cn1c(N)c(C(=O)COC(=O)CCc2nc3ccccc3s2)c(=O)n(C)c1=O	i	i	i	i	i	70.4	74.5	i	i
O=S(=O)(Nc1nc2ccccc2nc1Cl)c1ccc(Br)cc1	i	i	i	i	i	i	nt	nt	nt
CCCn1c(NC(=O)c2ccc(C)cc2)nc2ccccc21	i	i	i	i	i	i	nt	nt	nt
Cc1c(Cl)cnc(NC(=O)COC(=O)c2ccc3ncsc3c2)c1Cl	i	i	i	i	i	50	i	i	i
CC(=O)c1c(OC(=O)c2ccccc2Br)ccc2c(C)cc(=O)oc12	i	i	i	i	i	i	nt	nt	nt
O=C(Nc1cccc(Cl)c1)c1ccc(OC(=S)N2CCOCC2)cc1	i	i	130	i	157	57	i	i	i
Brc1ccc(-c2cn3nc4c(nc3n2)CCCC4)cc1	i	i	i	i	185.5	76.6	i	i	i
Cn1cc([N+](=O)[O-])c(C(=O)Nc2nc(-c3ccc(Cl)cc3)cs2)n1	i	i	i	i	i	60	i	18	i
SMILES	STAT3 act	NF-kB expr up	STAT1 activator	STAT1 inh	APP 5'UTR act	STAT3 inh-1	STAT3 inh-2	NFkB inh 2	STAT1 inh 2
CC1CCCN(C(=O)c2ccc(S(=O)(=O)N3CCC(c4nc5ccccc5s4)CC3)cc2)C1 (configuration not stated)	i	nt	i	i	i	53	50	14	18
Cc1cccc(OCCNc2cc(N3CCN(CCO)CC3)ccc2[N+](=O)[O-])c1	i	i	i	i	i	i	nt	nt	nt
CC(NCC(O)COCCC12CC3CC(CC(C3)C1)C2)c1ccccc1 (configuration not stated)	i	i	i	i	i	i	nt	nt	nt
CCCCC1CCC(c2nc(-c3ccccn3)no2)CC1 (configuration not stated)	i	i	i	i	i	72	i	i	i
COc1ccccc1-n1c(-c2ccccc2)c[n+]2c1CCc1ccccc1-2	i	i	i	34!	i	86	74	i	21
Cc1ccc(SCc2cn3cccnc3n2)cc1	i	i	i	i	i	i	nt	nt	nt
COc1ccc(/C(N)=N/OC(=O)Oc2ccccc2)cc1OC	i	i	i	i	i	i	nt	nt	nt
O=C1CCCN1c1ccc(S(=O)(=O)N2CCC(c3ccccc3)CC2)cc1	i	i	i	i	i	69	56	i	i
N#C/C(=C/c1ccc(N2CCOCC2)o1)c1ccc(Br)cc1	i	i	i	i	i	i	nt	nt	nt
N#Cc1nc(N2CCCC2)nc(N2CCCC2)n1	i	i	i	i	i	56	56	28	i
CCOc1ncccc1C(=O)OCC(=O)N(CC)c1ccccc1	i	i	i	i	i	i	nt	nt	nt
c1csc(-c2csc3ncnc(NCCCN4CCOCC4)c23)c1	i	i	i	i	i	46	i	i	i
CCN(CC)S(=O)(=O)c1ccc(C(=O)OCC(=O)NCCN2C(=O)CSC2=O)cc1	i	i	i	i	i	i	nt	nt	nt
CCOCCCNc1nc2ccccc2[nH]1	i	i	i	i	i	i	nt	nt	nt
c1ccc(-c2nnc(-c3ccncc3)o2)cc1	i	i	i	i	i	i	nt	nt	nt
COc1ccc(OC)c(NC(=O)/C=C/c2ccccc2[N+](=O)[O-])c1	i	i	i	i	i	i	nt	nt	nt
O=[N+]([O-])c1ccc(N/N=C/c2sc(N3CCOCC3)nc2-c2ccccc2)c(S(=O)(=O)Nc2ccc(Cl)cc2)c1	i	i	i	i	i	81	71	48	54
CCN1/C(=C/c2ccc3cc(C)ccc3[n+]2CC)Sc2ccccc21	i	i	i	i	i	91	88	37	21
